Screens: PubChem, several laboratories
Only some compounds are listed: those with a hit (about 1.9% of all), similar ones and a draw of the others.
FGF22 binding: shifts melting point of recombinant human FGF22 | activity (Tm shift, normalised), % at 9.99 µM | 340,000 compounds, 1.5% hits | AID 651658 | Q9HCT0 | recombinant FGF22 thermal shift, SYPRO orange fluorescence; percent of sucrose octasulfate shift, DMSO zero;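 active = mean Tm shift, scaled 0 neutral to 100 positive control, at about 1.3% or above, every replicate too, limit read from the data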
Rtt109 HAT inh: blocks Candida albicans Rtt109/Vps75 acetyltransferase activity | Q5AAJ8 | inhibition, % at 34.9 µM | purified Rtt109/Vps75, ThioGlo CoA-SH fluorescence, 4 h | 330,000 compounds, 0.16% hits;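 active = inhibition of at least 50% in every replicate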
Target sequence (Q5AAJ8 whole entry, looked up): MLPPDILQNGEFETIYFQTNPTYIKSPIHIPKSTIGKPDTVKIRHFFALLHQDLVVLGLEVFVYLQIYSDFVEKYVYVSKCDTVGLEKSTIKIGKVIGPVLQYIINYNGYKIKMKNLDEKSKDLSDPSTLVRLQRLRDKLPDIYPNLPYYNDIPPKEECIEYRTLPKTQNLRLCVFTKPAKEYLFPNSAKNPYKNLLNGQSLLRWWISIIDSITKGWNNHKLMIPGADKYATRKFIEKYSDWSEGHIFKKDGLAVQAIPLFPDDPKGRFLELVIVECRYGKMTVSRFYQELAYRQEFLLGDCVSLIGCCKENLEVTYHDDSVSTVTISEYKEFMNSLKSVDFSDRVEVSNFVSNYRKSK
ASAP1 GAP inh: inhibitors of human ASAP1 ArfGAP activity; Q9ULH1; 360,000 compounds, 0.19% hits; ASAP1-stimulated ARF1 GTP hydrolysis, GDP FP detection; inhibition, % at 16.5 µM; in the data active = inhibition above about 25%;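 note: 0% = vehicle with enzyme and substrate and 100% = no enzyme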
Efflux pump mplx: blocks antifungal efflux pumps in multiplex yeast assay; S. cerevisiae Candida pump triplex, Nile Red efflux; 330,000 compounds, 0.44% hits; inhibition, % at 10 µM;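 active = plate passing quality check with inhibition over a set limit, or well fluorescence over plate mean plus 4 SD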;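 note: Nile Red retained in pooled yeast measured as flow cytometry median fluorescence; 0% = buffer negative control and 100% = Enniatin B positive control; higher means more Nile Red kept so more efflux inhibition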
ARFGAP1 inh: rat ARFGAP1 inhibition | Arfgap1-stimulated ARF1 GTP hydrolysis, GDP FP detection | inhibition, % at 16.5 µM | 360,000 compounds, 0.26% hits;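 active = inhibition above a per-plate limit, mean inhibition of low control wells plus 3 SD, cut at about 25% in these data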;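 note: 0% = DMSO wells with enzyme and 100% = wells lacking Arfgap1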
Target sequence (Q62848 1-136 limits assumed): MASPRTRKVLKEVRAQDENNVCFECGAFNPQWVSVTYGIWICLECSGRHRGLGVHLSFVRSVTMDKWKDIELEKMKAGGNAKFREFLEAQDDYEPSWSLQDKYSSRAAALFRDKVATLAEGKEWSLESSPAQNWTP
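Material: rat Arfgap1 catalytic domain, aa 1-136; also added: human ARF1(Δ1-17)-GTP substrate; compound dosing: one concentration, 16.5 µM, DMSO 1.26%; incubation: GTP hydrolysis reaction 2 h at 25 °C; measured by: Tracer-displacement fluorescence polarization with EDTA stop, 620/688 nm; evaluation: % inhibition from polarization; repeats: one replicate per compound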
Cmpd fluor yeast: compound fluorescence in yeast efflux pump counter-screen | shares compounds with Efflux pump mplx | S. cerevisiae AD/pABC3, flow cytometry | fluorescence ratio to DMSO, % at 10 µM | 1,700 compounds, 4% hits | AID 588517;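 active = fluorescence ratio to DMSO above its plate's cutoff, the plate mean ratio plus 5 SD, cut at about 210% in these data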;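 note: unstained yeast with no Nile Red so the signal is compound autofluorescence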
Mdr1 pump inh: blocks the Candida albicans Mdr1 efflux pump in yeast | S. cerevisiae AD/CaMDR1, Nile Red efflux, flow cytometry | inhibition, % at 10 µM | 1,700 compounds, 1% hits | shares compounds with Efflux pump mplx | AID 588518; in the data active = inhibition above about 26%;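 note: 0% = DMSO vehicle and 100% = reference inhibitor; higher means more Nile Red retained so more efflux inhibition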
CaCdr2 efflux inh: inhibitors of Candida albicans Cdr2 efflux pump. shares compounds with Efflux pump mplx. S. cerevisiae AD/CaCDR2, Nile Red retention, flow cytometry. Nile Red retention ratio vs DMSO, % at 10 µM. 1,700 compounds, 4% hits; in the data active = Nile Red retention ratio vs DMSO above about 190%;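 note: higher ratio means more blocking of Cdr2 efflux of the dye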
CaCdr1 efflux inh: blocks the Candida albicans Cdr1 efflux pump in yeast; S. cerevisiae AD/CaCDR1, Nile Red efflux, flow cytometry; shares compounds with Efflux pump mplx; 1,700 compounds, 1% hits; inhibition, % at 10 µM;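 active = inhibition above the screen-wide mean plus twice its standard deviation, cut at about 32% in these data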
* hit, by the source's call; x = no result given.

SMILES	FGF22 binding	Rtt109 HAT inh	ASAP1 GAP inh	Efflux pump mplx	ARFGAP1 inh	Cmpd fluor yeast	Mdr1 pump inh	CaCdr2 efflux inh	CaCdr1 efflux inh
COC/C=C/C1=CC2=CC(=O)C(C)(OC(=O)c3cnc4ccccc4n3)C(=O)C2=CN1CC(C)C (stereo unspecified)	x	3	x	0.9*	x	103	0	100	0
COc1ccc(/C=C2\SC(=S)N(CCCC(=O)Nc3cccc(C(=O)O)c3)C2=O)cc1OC	x	15	6	7.2*	5	97	0	102	0
COc1ccc(CNC(=O)COC(=O)c2ccc(S(=O)(=O)N3CCOCC3)cc2)cc1	0	5	-3	0	-5	x	x	x	x
Fc1ccc(C2NC(=S)NC3=C2N2CCC3CC2)cc1 (stereo unspecified)	0	-4	-3	0	6	x	x	x	x
C[C@@H]1CCCCO[C@H](CN(C)C(=O)Nc2ccc(F)cc2)[C@@H](C)CN([C@@H](C)CO)C(=O)c2cc(NC(=O)Nc3ccc(C(F)(F)F)cc3)ccc2O1	1	x	x	x	x	x	x	x	x
O=C(O)C1CC2CCC1CC2 (stereo unspecified)	0	-3	12	x	6	x	x	x	x
Cc1ccc(CN2CCN(Cc3cnc(N4CCOCC4)s3)CC2CCO)o1 (stereo unspecified)	0	x	6	0	-5	x	x	x	x
N#CC(C#N)=C1C=C2C=C(N3CCCCC3)CCC2CC1 (stereo unspecified)	x	x	x	9.3*	x	179	1	232*	1
CC(C)CCN1CCC(n2nccc2NC(=O)C2CCOC2)CC1 (stereo unspecified)	0	2	1	1.4*	2	99	0	112	0
Cc1ccc(OCC(=O)Oc2cccc(C)c2C)cc1	0	2	-9	0	10	x	x	x	x
CCCCN=C(NNc1ccc(Br)cc1)C(=O)OCC	0	-2	0	17*	10	100	0	104	0
CN(C)c1ccc(N2C(=NC(=O)CCc3ccccc3)SC3CS(=O)(=O)CC32)cc1 (stereo unspecified)	0	6	-3	1.0*	-7	121	1	99	0
COC(=O)c1ccc(/C=N/NS(=O)(=O)c2cc(C)ccc2C)cc1	x	-2	-9	0	-2	x	x	x	x
O=C1N[C@@H](Cc2ccccc2)COC(=O)[C@@H](Cc2ccc(F)cc2)CC/C=C/C[C@@H]1CC(=O)N(CCO)Cc1ccccc1	0	16	5	0	3	x	x	x	x
O=C(c1cc2nc(-c3cccs3)cc(C(F)(F)F)n2n1)N1CCCc2ccccc21	x	-5	9	0.7*	7	90	0	83	0
CCOc1ccc(NC(=O)CSc2nnc(-c3ccccc3)n2N)cc1	x	4	2	0	-5	x	x	x	x
O=C(CSc1nnnn1C1CC1)Nc1cccc(S(=O)(=O)N2CCCC2)c1	0	4	8	0	2	x	x	x	x
O=C(CCc1c[nH]c2ccccc12)Nc1ccc(Nc2cccnc2)c(Br)c1	1	x	18	x	15	x	x	x	x
CCCCCCCCCC(=O)NNC(=O)c1c(O)c2ccccc2n(CCC)c1=O	0	2	-2	0	9	x	x	x	x
Nc1nc2c(F)cccc2s1	x	-36	1	2.2*	-3	99	0	105	0
COc1ccc(CN2CCc3ccccc3C2)cc1Br	0	1	-2	0	0	x	x	x	x
CC(C(=O)N1CCc2ccccc21)N1CCN(S(=O)(=O)c2ccc(C(F)(F)F)cc2)CC1 (stereo unspecified)	0	-1	3	0.7*	5	106	0	116	0
Cc1ccc(NS(=O)(=O)c2ccc(N3CCN(c4ccc(O)cc4)CC3)c([N+](=O)[O-])c2)c(C)c1	0	8	19	0	22	x	x	x	x
O/N=C/c1ccc(-c2cc(Cl)ccc2Cl)o1	0	-9	4	11*	2	84	0	95	0
NC(=O)N/N=C\c1cc(Br)ccc1O	0	0	-9	0	-6	x	x	x	x
